Laboratory results from ChEMBL document CHEMBL3286242, “Design, synthesis and biological evaluation of arylcinnamide hybrid derivatives as novel anticancer agents” (Eur J Med Chem, 2014).
Each block holds one compound with its values, some of them ahead of it. Activity calls are given as the source filed them. No cut-off for these calls is given here.

Key:
HeLa = test: Cytotoxicity against human HeLa cells assessed as growth inhibition after 72 hrs by MTT assay; type: functional, cell-based
HT-29 = test: Cytotoxicity against human HT-29 cells assessed as growth inhibition after 72 hrs by MTT assay; type: functional, cell-based; details: HT-29, 72 h
LoVo = test: Cytotoxicity against human LoVo cells assessed as growth inhibition after 72 hrs by MTT assay; type: functional, cell-based
CCRF-CEM = test: Cytotoxicity against human CEM cells assessed as growth inhibition after 72 hrs by MTT assay; type: functional, cell-based
Jurkat = test: Cytotoxicity against human Jurkat cells assessed as growth inhibition after 72 hrs by MTT assay; type: functional, cell-based
[1] = Cytotoxicity against human SEM cells assessed as growth inhibition after 72 hrs by MTT assay; type: functional, cell-based
MCF7 = test: Cytotoxicity against human MCF7 cells assessed as growth inhibition after 72 hrs by MTT assay; type: functional, cell-based; details: MCF7, 72 h
Tubulin (Bos taurus) = Tubulin (Bos taurus) (UniProt Q6B856+Q862L2+Q862F3); test: Inhibition of bovine brain tubulin polymerization at 20 uM by turbidimetry
Summary of the method: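 Purified bovine brain tubulin (10 μM) preincubated with compound in glutamate buffer at 30 °C, cooled to 0 °C, GTP added, then warmed to 30 °C in cuvettes; assembly followed turbidimetrically; concentrations up to 20 μM.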

[2] = Cytotoxicity against human CEM/VBL100 cells assessed as growth inhibition after 72 hrs by MTT assay; type: functional, cell-based; details: CEM/VBL100, 72 h

inhibition (Tubulin (Bos taurus)): inactive
SMILES: C=C(Br)C(=O)Nc1cccc(/C=C/C(=O)Nc2ccc(OC)c(OC)c2)c1
IC50 (HeLa): 560 nM
IC50 (HT-29): 1900 nM
IC50 (LoVo): 150 nM
IC50 (CCRF-CEM): 21 nM
IC50 (Jurkat): 190 nM
IC50 [1]: 3 nM
IC50 (MCF7): 2800 nM

SMILES: C=C(Br)C(=O)Nc1cccc(/C=C/C(=O)Nc2ccccc2)c1
IC50 (HeLa): 7300 nM
IC50 (HT-29): 16600 nM
IC50 (LoVo): 3900 nM
IC50 (CCRF-CEM): 190 nM
IC50 (Jurkat): 5000 nM
IC50 [1]: 1100 nM
IC50 (MCF7): 27300 nM

SMILES: C=C(Br)C(=O)Nc1cccc(/C=C/C(=O)NCc2ccc(C)cc2)c1
IC50 (HeLa): 1700 nM
IC50 (HT-29): 2700 nM
IC50 (LoVo): 1900 nM
IC50 (CCRF-CEM): 550 nM
IC50 (Jurkat): 740 nM
IC50 [1]: 1300 nM
IC50 (MCF7): 2200 nM

inhibition (Tubulin (Bos taurus)): inactive
SMILES: C=C(Br)C(=O)Nc1cccc(/C=C/C(=O)Nc2ccc(F)c(F)c2)c1
IC50 (HeLa): 1900 nM
IC50 (HT-29): 8700 nM
IC50 (LoVo): 540 nM
IC50 (CCRF-CEM): 13 nM
IC50 (Jurkat): 550 nM
IC50 [1]: 90 nM
IC50 (MCF7): 2690 nM

SMILES: COc1cc(NC(=O)/C=C/c2cccc(N)c2)cc(OC)c1OC
IC50 (HeLa): 53100 nM
IC50 (HT-29): 63100 nM
IC50 (LoVo): 45200 nM
IC50 (CCRF-CEM): 40900 nM
IC50 (Jurkat): 43300 nM
IC50 [1]: 2810 nM
IC50 (MCF7): 55400 nM

SMILES: C=C(Br)C(=O)Nc1cccc(/C=C/C(=O)Nc2cccc3ccccc23)c1
IC50 (HeLa): 1400 nM
IC50 (HT-29): 6500 nM
IC50 (LoVo): 1160 nM
IC50 (CCRF-CEM): 1800 nM
IC50 (Jurkat): 680 nM
IC50 [1]: 830 nM
IC50 (MCF7): 2800 nM

SMILES: CC[C@]1(O)C[C@@H]2CN(CCc3c([nH]c4ccccc34)[C@@](C(=O)OC)(c3cc4c(cc3OC)N(C)[C@H]3[C@@](O)(C(=O)OC)[C@H](OC(C)=O)[C@]5(CC)C=CCN6CC[C@]43[C@@H]65)C2)C1 [VINBLASTINE]
IC50 [2]: 21 nM

SMILES: C=C(Br)C(=O)Nc1cccc(/C=C/C(=O)Nc2ccc(C)cc2)c1
IC50 (HeLa): 1500 nM
IC50 (HT-29): 1200 nM
IC50 (LoVo): 1500 nM
IC50 (CCRF-CEM): 270 nM
IC50 (Jurkat): 240 nM
IC50 [1]: 190 nM
IC50 (MCF7): 2500 nM

SMILES: C=C(Br)C(=O)Nc1cccc(/C=C/C(=O)Nc2ccc(SC(F)(F)F)cc2)c1
IC50 (HeLa): 19000 nM
IC50 (HT-29): 39800 nM
IC50 (LoVo): 29300 nM
IC50 (CCRF-CEM): 15300 nM
IC50 (Jurkat): 30100 nM
IC50 [1]: 12700 nM
IC50 (MCF7): 30100 nM

SMILES: COc1cccc2c1C(=O)c1c(O)c3c(c(O)c1C2=O)C[C@@](O)(C(=O)CO)C[C@@H]3O[C@H]1C[C@H](N)[C@H](O)[C@H](C)O1 [DOXORUBICIN]
IC50 (LoVo): 90 nM

SMILES: COc1cccc(/C=C/C(=O)Nc2cc(OC)c(OC)c(OC)c2)c1
IC50 (HeLa): 16500 nM
IC50 (HT-29): 44100 nM
IC50 (LoVo): 43000 nM
IC50 (CCRF-CEM): 23400 nM
IC50 (Jurkat): 12500 nM
IC50 [1]: 18200 nM
IC50 (MCF7): 27000 nM

SMILES: C=C(Br)C(=O)Nc1ccc(/C=C/C(=O)Nc2ccc(OC)cc2)cc1
IC50 (HeLa): 1600 nM
IC50 (HT-29): 3100 nM
IC50 (LoVo): 60 nM
IC50 (CCRF-CEM): 22 nM
IC50 (Jurkat): 1400 nM
IC50 [1]: 80 nM
IC50 (MCF7): 3000 nM

SMILES: C=C(Br)C(=O)Nc1cccc(/C=C/C(=O)Nc2cc(OC)cc(OC)c2)c1
IC50 (HeLa): 2200 nM
IC50 (HT-29): 3600 nM
IC50 (LoVo): 1210 nM
IC50 (CCRF-CEM): 11 nM
IC50 (Jurkat): 980 nM
IC50 [1]: 40 nM
IC50 (MCF7): 3000 nM

SMILES: C=C(Br)C(=O)Nc1cccc(/C=C/C(=O)Nc2ccc(OCC)cc2)c1
IC50 (HeLa): 2000 nM
IC50 (HT-29): 3400 nM
IC50 (LoVo): 850 nM
IC50 (CCRF-CEM): 98 nM
IC50 (Jurkat): 930 nM
IC50 [1]: 180 nM
IC50 (MCF7): 5500 nM

SMILES: C=C(Br)C(=O)Nc1cccc(/C=C/C(=O)Nc2ccc(Cl)cc2)c1
IC50 (HeLa): 2800 nM
IC50 (HT-29): 7900 nM
IC50 (LoVo): 5900 nM
IC50 (CCRF-CEM): 460 nM
IC50 (Jurkat): 2600 nM
IC50 [1]: 1190 nM
IC50 (MCF7): 11000 nM

SMILES: C=C(Br)C(=O)Nc1cccc(/C=C/C(=O)Nc2ccc(OC(F)(F)F)cc2)c1
IC50 (HeLa): 29000 nM
IC50 (HT-29): 61200 nM
IC50 (LoVo): 30300 nM
IC50 (CCRF-CEM): 13000 nM
IC50 (Jurkat): 30300 nM
IC50 [1]: 19300 nM
IC50 (MCF7): 43300 nM

SMILES: C=C(Br)C(=O)Nc1cccc(/C=C/C(=O)Nc2cccc(F)c2)c1
IC50 (HeLa): 1200 nM
IC50 (HT-29): 4600 nM
IC50 (LoVo): 1000 nM
IC50 (CCRF-CEM): 26000 nM
IC50 (Jurkat): 1000 nM
IC50 [1]: 620 nM
IC50 (MCF7): 3300 nM

inhibition (Tubulin (Bos taurus)): inactive
SMILES: C=C(Br)C(=O)Nc1cccc(/C=C/C(=O)Nc2ccc(OC)cc2)c1
IC50 (HeLa): 790 nM
IC50 (HT-29): 2300 nM
IC50 (LoVo): 550 nM
IC50 (CCRF-CEM): 26 nM
IC50 (Jurkat): 470 nM
IC50 [1]: 70 nM
IC50 (MCF7): 2500 nM

SMILES: COc1cc(NC(=O)/C=C/c2cccc(OCc3ccccc3)c2)cc(OC)c1OC
IC50 (HeLa): 2200 nM
IC50 (HT-29): 3600 nM
IC50 (LoVo): 21700 nM
IC50 (CCRF-CEM): 17300 nM
IC50 (Jurkat): 3500 nM
IC50 [1]: 8500 nM
IC50 (MCF7): 2400 nM

SMILES: C=C(Br)C(=O)Nc1cccc(/C=C/C(=O)Nc2ccc(F)cc2)c1
IC50 (HeLa): 16800 nM
IC50 (HT-29): 36600 nM
IC50 (LoVo): 4800 nM
IC50 (CCRF-CEM): 16600 nM
IC50 (Jurkat): 6200 nM
IC50 [1]: 8400 nM
IC50 (MCF7): 13600 nM

inhibition (Tubulin (Bos taurus)): inactive
SMILES: C=C(Br)C(=O)Nc1cccc(/C=C/C(=O)Nc2cc(OC)c(OC)c(OC)c2)c1
IC50 (HeLa): 880 nM
IC50 (HT-29): 2300 nM
IC50 (LoVo): 140 nM
IC50 (CCRF-CEM): 59 nM
IC50 (Jurkat): 290 nM
IC50 [1]: 18 nM
IC50 (MCF7): 1800 nM
